Tests used:
MCF7 = experiment: Antiproliferative activity against human MCF7 cells by MTT assay; assay type: functional, cell-based
How it was run: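 MCF-7 cells grown in Eagle's MEM with 10% FBS, 2 mM L-glutamine, penicillin/streptomycin and 1% non-essential amino acids. Seeded at 2.5×10^4 cells/mL, left 24 h at 37°C, then treated 72 h across 1 nM–100 μM from ethanol stocks (vehicle 1% v/v). MTT at 1 mg/mL final for 2 h in darkness, DMSO solubilisation, absorbance read. IC50 is the mean of at least three experiments in triplicate.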

MDA-MB-231 = experiment: Antiproliferative activity against human MDA-MB-231 cells by MTT assay; assay type: functional, cell-based
How it was run: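 MDA-MB-231 cells in DMEM with 10% FBS, 2 mM L-glutamine and penicillin/streptomycin were seeded at 2.5×10^4 cells/mL and held 24 h at 37°C. They then got ethanol-stock compound over 1 nM–100 μM (vehicle 1% v/v ethanol) for 72 h. MTT at 1 mg/mL final was added for 2 h in the dark, then DMSO for 20 min before absorbance. Untreated = 100% viability. IC50 is the mean ± S.E.M. of ≥3 triplicate experiments.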

[1] = Cytotoxicity against CD-1 mouse mammary epithelial cells seeded at 25000 cells/ml assessed as viable cells at 10 uM after 72 hrs by alamar blue assay; assay type: cell-based, Epithelial cell; details: read-out: Activity
How it was run: (§1)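 Primary mammary epithelial cells came from 14-18 day pregnant CD-1 mice and were seeded at 25,000 or 50,000 cells/mL. After 24 h they were exposed 72 h to 1 nM–100 μM compound from ethanol stocks (vehicle ethanol 1% v/v). Viability was read with alamar blue.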

[2] = Cytotoxicity against CD-1 mouse mammary epithelial cells seeded at 50000 cells/ml assessed as viable cells at 10 uM after 72 hrs by alamar blue assay; assay type: cell-based, Epithelial cell; details: read-out: Activity; how it was run: as §1
[3] = Cytotoxicity against CD-1 mouse mammary epithelial cells seeded at 25000 cells/ml assessed as viable cells at IC50 after 72 hrs by alamar blue assay; assay type: cell-based, Epithelial cell; details: read-out: Activity; how it was run: as §1
[4] = Cytotoxicity against CD-1 mouse mammary epithelial cells seeded at 50000 cells/ml assessed as viable cells at IC50 after 72 hrs by alamar blue assay; assay type: cell-based, Epithelial cell; details: read-out: Activity; how it was run: as §1
Bos taurus = organism: Bos taurus; experiment: Inhibition of bovine tubulin polymerization assessed as reduction in Vmax at 10 uM by spectrophotometry
How it was run: (§2)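 Purified bovine tubulin was mixed with GTP and polymerisation started by warming from 4 °C to 37 °C. Absorbance at 340 nm was recorded every 30 s for 60 min at 37 °C, with 1% v/v ethanol as vehicle. Fold change in Vmax was calculated against the ethanol control. Runs were in triplicate.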

[5] = Inhibition of bovine tubulin polymerization assessed as concentration required for 50% Vmax inhibition by spectrophotometry; set-up: species or system Bos taurus
[6] = Inhibition of bovine tubulin polymerization by spectrophotometry; set-up: species or system Bos taurus; how it was run: as §2

Row | Compound | IC50 (MCF7) [nM] | further results
1 | COc1ccc([C@@H]2C(c3cc4ccccc4n3C)C(=O)N2c2cc(OC)c(OC)c(OC)c2)cc1 (stereo partly drawn) | 6600 | 
2 | COc1ccc([C@@H]2[C@@H](c3cccs3)C(=O)N2c2cc(OC)c(OC)c(OC)c2)cc1O | 7 | IC50 (MDA-MB-231): 180 nM; viability at 72 h, 10 µM [1]: 71.2%; viability at 72 h, 10 µM [2]: 74.8%; viability at 72 h [3]: 90.7%; viability at 72 h [4]: 90.6%; fold change (FC) (Bos taurus): 3.2; IC50 [5]: 1370 nM; IC50 [6]: 6250 nM
3 | COc1ccc([C@@H]2[C@@H](c3ccsc3)C(=O)N2c2cc(OC)c(OC)c(OC)c2)cc1O | 10 | IC50 (MDA-MB-231): 49 nM
4 | COc1ccc([C@@H]2[C@@H](c3cccs3)C(=O)N2c2cc(OC)c(OC)c(OC)c2)cc1N | 42 | IC50 (MDA-MB-231): 110 nM
5 | COc1ccc([C@@H]2[C@@H](C(O)c3ccoc3)C(=O)N2c2cc(OC)c(OC)c(OC)c2)cc1 (stereo partly drawn) | 1100 | 
6 | COc1ccc([C@@H]2[C@@H](C(O)c3cccs3)C(=O)N2c2cc(OC)c(OC)c(OC)c2)cc1 (stereo partly drawn) | 1200 | 
7 | COc1ccc([C@@H]2[C@@H](C(O)c3ccc(C)s3)C(=O)N2c2cc(OC)c(OC)c(OC)c2)cc1 (stereo partly drawn) | 1260 | 
8 | COc1ccc([C@@H]2[C@@H](C(=O)c3cccs3)C(=O)N2c2cc(OC)c(OC)c(OC)c2)cc1 | 950 | 
9 | COc1ccc([C@@H]2[C@@H](C(=O)c3ccsc3)C(=O)N2c2cc(OC)c(OC)c(OC)c2)cc1 | 470 | 
10 | COc1ccc([C@@H]2/C(=C/c3cccs3)C(=O)N2c2cc(OC)c(OC)c(OC)c2)cc1 | 4050 | 
11 | COc1ccc(C2/C(=C/c3ccc(C)s3)C(=O)N2c2cc(OC)c(OC)c(OC)c2)cc1 (stereo not drawn) | 580 | 
12 | COc1ccc([C@@H]2C(C3CCCCC3)C(=O)N2c2cc(OC)c(OC)c(OC)c2)cc1 (mixture of isomers) | 580 | 
13 | COc1ccc([C@H]2N(c3cc(OC)c(OC)c(OC)c3)C(=O)C2(C)c2ccccc2)cc1 (mixture of isomers) | 43500 | 

— ChEMBL document CHEMBL1765074, “Synthesis, evaluation and structural studies of antiproliferative tubulin-targeting azetidin-2-ones” (Bioorg Med Chem, 2011)
